Changes are numbered by the printed parent chain.
Key:
Conditions in all cases: stereoisomer not certain
O5AP2 A105T = tested on: T1, O5AP2 A105T
T1 sequence (whole entry): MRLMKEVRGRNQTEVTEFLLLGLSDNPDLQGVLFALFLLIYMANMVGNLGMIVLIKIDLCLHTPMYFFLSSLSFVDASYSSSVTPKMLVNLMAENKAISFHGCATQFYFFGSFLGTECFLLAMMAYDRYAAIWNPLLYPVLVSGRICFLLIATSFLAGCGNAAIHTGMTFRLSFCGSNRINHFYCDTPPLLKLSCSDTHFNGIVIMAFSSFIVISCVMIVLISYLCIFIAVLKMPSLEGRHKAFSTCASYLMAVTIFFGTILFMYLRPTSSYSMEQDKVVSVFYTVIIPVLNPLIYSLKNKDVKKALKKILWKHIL
Procedure, shortened: (§1)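 Assay methods differ from source to source, frequently being transient luciferase assays in mammalian cell lines. For each receptor–molecule pair, the label responsive (active) applies when the original authors judged the measured signal statistically different from baseline, and non-responsive (inactive) applies otherwise.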

O5AU1 = tested on: T2, O5AU1
T2 sequence (whole entry): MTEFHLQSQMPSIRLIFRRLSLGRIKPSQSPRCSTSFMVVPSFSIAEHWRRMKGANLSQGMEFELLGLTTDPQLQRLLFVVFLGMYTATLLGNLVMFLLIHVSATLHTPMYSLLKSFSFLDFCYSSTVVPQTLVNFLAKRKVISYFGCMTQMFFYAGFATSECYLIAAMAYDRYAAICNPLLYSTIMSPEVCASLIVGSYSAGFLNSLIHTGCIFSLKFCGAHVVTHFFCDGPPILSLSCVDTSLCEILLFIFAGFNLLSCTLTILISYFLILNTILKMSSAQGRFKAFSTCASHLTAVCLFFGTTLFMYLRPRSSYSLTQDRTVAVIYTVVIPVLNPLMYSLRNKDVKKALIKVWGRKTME
Procedure, shortened: as §1

O5H14 = tested on: T3, O5H14
T3 sequence (whole entry): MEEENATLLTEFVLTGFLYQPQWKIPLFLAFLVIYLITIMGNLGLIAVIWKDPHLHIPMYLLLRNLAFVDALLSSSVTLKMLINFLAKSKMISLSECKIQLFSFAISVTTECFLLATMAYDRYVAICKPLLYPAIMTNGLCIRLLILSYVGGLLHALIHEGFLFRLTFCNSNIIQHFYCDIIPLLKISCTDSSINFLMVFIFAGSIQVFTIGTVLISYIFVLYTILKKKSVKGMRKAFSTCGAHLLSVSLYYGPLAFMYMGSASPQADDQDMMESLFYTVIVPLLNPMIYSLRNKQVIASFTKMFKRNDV
Procedure, shortened: as §1

O5H15 V108I S148T T167S = tested on: T4, O5H15 V108I S148T T167S
T4 sequence (whole entry): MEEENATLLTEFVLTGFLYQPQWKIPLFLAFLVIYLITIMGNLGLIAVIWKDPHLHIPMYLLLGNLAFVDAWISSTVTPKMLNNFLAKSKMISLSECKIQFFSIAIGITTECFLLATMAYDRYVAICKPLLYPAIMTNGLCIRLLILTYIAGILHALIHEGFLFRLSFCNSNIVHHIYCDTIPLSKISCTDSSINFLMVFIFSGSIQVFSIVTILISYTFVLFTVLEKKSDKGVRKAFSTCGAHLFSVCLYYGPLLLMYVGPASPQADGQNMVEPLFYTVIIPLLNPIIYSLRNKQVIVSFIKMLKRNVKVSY
Procedure, shortened: as §1

O6C65 T222A = tested on: T5, O6C65 T222A
T5 sequence (whole entry): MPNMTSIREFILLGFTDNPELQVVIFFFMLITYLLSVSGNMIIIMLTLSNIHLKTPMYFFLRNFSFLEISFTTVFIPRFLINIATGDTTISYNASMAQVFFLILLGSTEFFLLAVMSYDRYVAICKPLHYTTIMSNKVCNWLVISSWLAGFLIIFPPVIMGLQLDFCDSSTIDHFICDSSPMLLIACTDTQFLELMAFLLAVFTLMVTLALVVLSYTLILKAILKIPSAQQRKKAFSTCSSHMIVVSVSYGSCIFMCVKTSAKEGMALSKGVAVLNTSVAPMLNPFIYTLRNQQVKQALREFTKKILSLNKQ
Procedure, shortened: as §1

O6C70 L181P = tested on: T6, O6C70 L181P
T6 sequence (whole entry): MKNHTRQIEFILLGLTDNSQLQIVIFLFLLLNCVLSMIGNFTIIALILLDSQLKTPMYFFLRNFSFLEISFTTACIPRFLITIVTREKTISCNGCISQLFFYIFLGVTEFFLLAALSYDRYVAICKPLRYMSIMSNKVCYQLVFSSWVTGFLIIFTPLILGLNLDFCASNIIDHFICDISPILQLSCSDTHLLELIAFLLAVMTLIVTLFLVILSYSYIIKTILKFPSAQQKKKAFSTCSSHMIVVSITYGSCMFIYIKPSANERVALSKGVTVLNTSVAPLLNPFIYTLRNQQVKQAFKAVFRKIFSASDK
Procedure, shortened: as §1

O7E24 S193F P242S = tested on: T7, O7E24 S193F P242S
T7 sequence (whole entry): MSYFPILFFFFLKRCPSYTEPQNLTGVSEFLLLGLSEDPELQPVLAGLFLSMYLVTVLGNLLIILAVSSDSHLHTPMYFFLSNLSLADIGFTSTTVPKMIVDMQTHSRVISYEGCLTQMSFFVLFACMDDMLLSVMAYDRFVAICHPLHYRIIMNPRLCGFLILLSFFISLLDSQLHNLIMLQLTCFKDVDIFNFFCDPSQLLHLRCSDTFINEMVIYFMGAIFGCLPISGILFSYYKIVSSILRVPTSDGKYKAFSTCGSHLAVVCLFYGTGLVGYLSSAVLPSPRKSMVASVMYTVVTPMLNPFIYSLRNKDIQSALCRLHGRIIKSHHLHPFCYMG
Procedure, shortened: as §1

O7E24 = tested on: T8, O7E24
T8 sequence (whole entry): T7 sequence (whole entry) with F193S
Procedure, shortened: as §1

OR10A2 (Homo sapiens) = target: T9, OR10A2 (Homo sapiens) (UniProt Q9H208)
T9 sequence (whole entry): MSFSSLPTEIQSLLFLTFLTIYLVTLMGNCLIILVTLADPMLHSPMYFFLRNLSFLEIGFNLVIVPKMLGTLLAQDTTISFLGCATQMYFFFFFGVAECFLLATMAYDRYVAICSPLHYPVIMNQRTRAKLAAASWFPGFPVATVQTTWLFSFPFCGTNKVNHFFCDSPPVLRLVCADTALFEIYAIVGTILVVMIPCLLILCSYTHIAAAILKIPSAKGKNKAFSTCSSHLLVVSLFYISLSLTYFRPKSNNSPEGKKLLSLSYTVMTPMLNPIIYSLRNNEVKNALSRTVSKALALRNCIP
Procedure, shortened: as §1

OR10A3 (Homo sapiens) = target: T10, OR10A3 (Homo sapiens) (UniProt P58181)
T10 sequence (whole entry): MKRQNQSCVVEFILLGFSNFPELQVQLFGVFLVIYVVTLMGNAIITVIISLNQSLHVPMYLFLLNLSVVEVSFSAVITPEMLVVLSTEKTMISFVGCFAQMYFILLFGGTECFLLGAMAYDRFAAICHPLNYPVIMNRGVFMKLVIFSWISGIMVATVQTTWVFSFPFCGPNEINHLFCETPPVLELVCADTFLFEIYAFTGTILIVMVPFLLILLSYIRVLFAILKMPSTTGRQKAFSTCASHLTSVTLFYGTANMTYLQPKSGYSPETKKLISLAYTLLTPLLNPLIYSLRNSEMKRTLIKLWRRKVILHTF
Procedure, shortened: as §1

OR10A4 (Homo sapiens) = target: T11, OR10A4 (Homo sapiens) (UniProt Q9H209)
T11 sequence (whole entry): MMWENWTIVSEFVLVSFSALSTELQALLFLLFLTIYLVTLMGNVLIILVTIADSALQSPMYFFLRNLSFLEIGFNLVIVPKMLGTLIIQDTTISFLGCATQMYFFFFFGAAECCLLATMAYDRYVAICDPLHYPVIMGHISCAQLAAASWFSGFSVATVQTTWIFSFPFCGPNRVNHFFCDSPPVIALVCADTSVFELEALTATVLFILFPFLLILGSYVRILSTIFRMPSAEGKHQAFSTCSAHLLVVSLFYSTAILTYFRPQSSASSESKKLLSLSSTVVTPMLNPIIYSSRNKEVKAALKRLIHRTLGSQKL
Procedure, shortened: as §1

OR10A5 (Homo sapiens) = target: T12, OR10A5 (Homo sapiens) (UniProt Q9H207)
T12 sequence (whole entry): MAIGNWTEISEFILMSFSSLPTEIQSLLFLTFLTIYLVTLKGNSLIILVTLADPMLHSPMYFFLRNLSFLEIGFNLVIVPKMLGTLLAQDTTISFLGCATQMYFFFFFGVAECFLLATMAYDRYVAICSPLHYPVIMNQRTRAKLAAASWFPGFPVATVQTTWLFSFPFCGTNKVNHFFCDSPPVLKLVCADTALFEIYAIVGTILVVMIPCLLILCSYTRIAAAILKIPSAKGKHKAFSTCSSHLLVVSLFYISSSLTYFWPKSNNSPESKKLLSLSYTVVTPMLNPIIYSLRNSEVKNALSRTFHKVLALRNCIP
Procedure, shortened: as §1

OR10A6 (Homo sapiens) = target: T13, OR10A6 (Homo sapiens) (UniProt Q8NH74)
T13 sequence (whole entry): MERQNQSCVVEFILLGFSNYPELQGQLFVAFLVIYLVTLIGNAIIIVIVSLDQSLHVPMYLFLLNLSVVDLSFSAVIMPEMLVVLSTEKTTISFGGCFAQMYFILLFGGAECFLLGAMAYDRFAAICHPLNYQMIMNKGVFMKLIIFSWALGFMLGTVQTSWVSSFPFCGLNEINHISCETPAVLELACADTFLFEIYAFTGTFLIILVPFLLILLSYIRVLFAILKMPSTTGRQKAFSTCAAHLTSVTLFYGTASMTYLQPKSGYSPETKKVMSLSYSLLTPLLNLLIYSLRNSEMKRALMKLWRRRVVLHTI
Procedure, shortened: as §1

OR10A7 (Homo sapiens) = target: T14, OR10A7 (Homo sapiens) (UniProt Q8NGE5)
T14 sequence (whole entry): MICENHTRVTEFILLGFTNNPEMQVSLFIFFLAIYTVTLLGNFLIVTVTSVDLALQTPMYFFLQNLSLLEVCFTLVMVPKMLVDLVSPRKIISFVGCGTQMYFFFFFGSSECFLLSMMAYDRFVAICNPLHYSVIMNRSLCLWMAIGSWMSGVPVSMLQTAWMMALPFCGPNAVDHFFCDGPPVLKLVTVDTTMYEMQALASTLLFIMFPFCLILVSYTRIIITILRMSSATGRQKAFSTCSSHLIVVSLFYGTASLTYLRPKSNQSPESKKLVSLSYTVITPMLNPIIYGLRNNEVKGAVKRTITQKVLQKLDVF
Procedure, shortened: as §1

OR10AD1 (Homo sapiens) = target: T15, OR10AD1 (Homo sapiens) (UniProt Q8NGE0)
T15 sequence (whole entry): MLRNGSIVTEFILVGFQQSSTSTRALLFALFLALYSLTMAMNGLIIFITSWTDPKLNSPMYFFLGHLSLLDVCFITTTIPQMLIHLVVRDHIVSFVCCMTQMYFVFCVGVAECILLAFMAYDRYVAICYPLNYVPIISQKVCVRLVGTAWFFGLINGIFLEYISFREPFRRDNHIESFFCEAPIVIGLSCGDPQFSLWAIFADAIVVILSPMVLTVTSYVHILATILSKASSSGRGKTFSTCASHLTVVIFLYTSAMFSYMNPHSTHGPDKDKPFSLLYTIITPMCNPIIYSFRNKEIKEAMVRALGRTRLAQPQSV
Procedure, shortened: as §1

OR10AG1 (Homo sapiens) = target: T16, OR10AG1 (Homo sapiens) (UniProt Q8NH19)
T16 sequence (whole entry): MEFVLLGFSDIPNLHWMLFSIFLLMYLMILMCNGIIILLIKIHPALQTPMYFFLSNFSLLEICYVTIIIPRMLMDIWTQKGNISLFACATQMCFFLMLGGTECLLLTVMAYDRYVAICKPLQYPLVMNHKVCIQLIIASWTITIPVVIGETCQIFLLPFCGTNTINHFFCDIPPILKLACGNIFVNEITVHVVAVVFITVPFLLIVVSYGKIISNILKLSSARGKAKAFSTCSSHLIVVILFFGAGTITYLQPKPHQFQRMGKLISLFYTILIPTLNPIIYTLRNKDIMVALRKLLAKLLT
Procedure, shortened: as §1

OR10C1 (Homo sapiens) = target: T17, OR10C1 (Homo sapiens) (UniProt Q96KK4)
T17 sequence (whole entry): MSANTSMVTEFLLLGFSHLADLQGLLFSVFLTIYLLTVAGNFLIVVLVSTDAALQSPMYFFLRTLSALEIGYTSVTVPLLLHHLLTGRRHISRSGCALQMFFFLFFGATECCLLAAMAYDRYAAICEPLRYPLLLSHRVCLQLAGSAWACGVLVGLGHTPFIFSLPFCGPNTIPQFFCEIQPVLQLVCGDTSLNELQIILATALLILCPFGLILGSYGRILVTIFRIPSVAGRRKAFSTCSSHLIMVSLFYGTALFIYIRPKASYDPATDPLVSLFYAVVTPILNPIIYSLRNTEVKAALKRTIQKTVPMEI
Procedure, shortened: as §1

OR10D3 (Homo sapiens) = target: T18, OR10D3 (Homo sapiens) (UniProt Q8NH80)
T18 sequence (whole entry): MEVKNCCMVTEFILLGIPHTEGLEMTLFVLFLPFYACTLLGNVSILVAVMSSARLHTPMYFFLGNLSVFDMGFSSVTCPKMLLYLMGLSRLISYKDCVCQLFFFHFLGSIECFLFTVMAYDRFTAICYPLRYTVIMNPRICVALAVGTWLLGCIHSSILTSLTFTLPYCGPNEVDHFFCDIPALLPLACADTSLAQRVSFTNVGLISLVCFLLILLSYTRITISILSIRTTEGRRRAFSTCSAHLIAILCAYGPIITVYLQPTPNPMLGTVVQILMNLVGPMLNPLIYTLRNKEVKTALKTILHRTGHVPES
Procedure, shortened: as §1

Measured: odorant receptor agonist call

CCCC(S)CCOC(C)=O (stereo unspecified)
inactive: all assays above

CCCCCCC=CCCC=O
inactive: all assays above
